test system: not listed separately; experiment: Partition coefficient (logP); type: physicochemical; details: octanol/water

logP	Structure (SMILES)
10.202	Br.Br.CCCCCCCCCCNC(=O)C1CCCN(Cc2ccc(CN3CCCC(C(=O)NCCCCCCCCCC)C3)cc2)C1 (stereo unspecified)

same assay, conditions: octanol/water; read-out: logP

logP	Structure (SMILES)
4.72	CN(Cc1ccccc1)C(=O)C1CCCN(Cc2ccc(CN3CCCC(C(=O)N(C)Cc4ccccc4)C3)cc2)C1 (stereo unspecified)
7.63	CCCCN(CCCC)C(=O)C1CCCN(Cc2ccc(CN3CCCC(C(=O)N(CCCC)CCCC)C3)cc2)C1 (stereo unspecified)
4.18	O=C(NCc1ccccc1)C1CCCN(Cc2ccc(CN3CCCC(C(=O)NCc4ccccc4)C3)cc2)C1 (stereo unspecified)
4.52	CCCCN(C)C(=O)C1CCCN(Cc2ccc(CN3CCCC(C(=O)N(C)CCCC)C3)cc2)C1 (stereo unspecified)
6.79	CCCN(Cc1ccccc1)C(=O)C1CCCN(Cc2ccc(CN3CCCC(C(=O)N(CCC)Cc4ccccc4)C3)cc2)C1 (stereo unspecified)
8.03	O=C(C1CCCN(Cc2ccc(CN3CCCC(C(=O)N(Cc4ccccc4)Cc4ccccc4)C3)cc2)C1)N(Cc1ccccc1)Cc1ccccc1 (stereo unspecified)
4.8	CCN(CC)CC1CCCN(Cc2ccc(CN3CCCC(CN(CC)CC)C3)cc2)C1 (stereo unspecified)
5.76	CCN(Cc1ccccc1)C(=O)C1CCCN(Cc2ccc(CN3CCCC(C(=O)N(CC)Cc4ccccc4)C3)cc2)C1 (stereo unspecified)
3.48	CCN(CC)C(=O)C1CCCN(Cc2ccc(CN3CCCC(C(=O)N(CC)CC)C3)cc2)C1 (stereo in doubt; 3a)

organism: Homo sapiens; experiment: Concentration required to inhibit ADP-induced platelet aggregation by 50%; details: not given

IC50 [µM]	Structure (SMILES)
41.4	CCN(CC)C(=O)C1CCCN(Cc2ccc(CN3CCCC(C(=O)N(CC)CC)C3)cc2)C1 (stereo in doubt; 3a-B (0))
15.3	CCN(CC)C(=O)C1CCCN(Cc2ccc(CN3CCCC(C(=O)N(CC)CC)C3)cc2)C1 (stereo in doubt; 3a-C (+))
233	CCN(CC)C(=O)C1CCCN(Cc2ccc(CN3CCCC(C(=O)N(CC)CC)C3)cc2)C1 (single isomer, unassigned; (-))
44.5	CCN(CC)C(=O)C1CCCN(Cc2ccc(CN3CCCC(C(=O)N(CC)CC)C3)cc2)C1 (stereo in doubt; 3a)

same assay, conditions: Homo sapiens

IC50 [µM]	Structure (SMILES)
27.3	CN(Cc1ccccc1)C(=O)C1CCCN(Cc2ccc(CN3CCCC(C(=O)N(C)Cc4ccccc4)C3)cc2)C1 (stereo unspecified)
58.7	CCCCN(CCCC)C(=O)C1CCCN(Cc2ccc(CN3CCCC(C(=O)N(CCCC)CCCC)C3)cc2)C1 (stereo unspecified)
53.6	O=C(NCc1ccccc1)C1CCCN(Cc2ccc(CN3CCCC(C(=O)NCc4ccccc4)C3)cc2)C1 (stereo unspecified)
22.1	CCCCN(C)C(=O)C1CCCN(Cc2ccc(CN3CCCC(C(=O)N(C)CCCC)C3)cc2)C1 (stereo unspecified)
862	Br.Br.CCCCCCCCCCNC(=O)C1CCCN(Cc2ccc(CN3CCCC(C(=O)NCCCCCCCCCC)C3)cc2)C1 (stereo unspecified)
72.9	CCCN(Cc1ccccc1)C(=O)C1CCCN(Cc2ccc(CN3CCCC(C(=O)N(CCC)Cc4ccccc4)C3)cc2)C1 (stereo unspecified)
1560	CCN(CC)CC1CCCN(Cc2ccc(CN3CCCC(CN(CC)CC)C3)cc2)C1 (stereo unspecified)
37.7	CCN(Cc1ccccc1)C(=O)C1CCCN(Cc2ccc(CN3CCCC(C(=O)N(CC)Cc4ccccc4)C3)cc2)C1 (stereo unspecified)

organism: Homo sapiens; experiment: Concentration inhibits collagen-induced platelet aggregation by 50%(Human blood); type: functional; details: not given
Procedure, shortened: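 Human platelets from citrated PRP washed in HEPES-buffered saline pH 7.4 (EGTA 5 mM, PGE1 1 μM), aequorin-loaded, resuspended with 1 mM MgCl2 and 1 mM CaCl2 at (3-4) × 10^5 platelets/μL. Fibrinogen 1.2 μg added, 37 °C, 1100 rpm stirring. Compound in 95% ethanol added 1 min before collagen (5 μg). Aggregation recorded 5 min. IC50 from linear regression of IC% on log concentration.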

IC50 [µM]	Structure (SMILES)
65.7	CCN(CC)C(=O)C1CCCN(Cc2ccc(CN3CCCC(C(=O)N(CC)CC)C3)cc2)C1 (stereo in doubt; 3a-B (0))
10.7	CCN(CC)C(=O)C1CCCN(Cc2ccc(CN3CCCC(C(=O)N(CC)CC)C3)cc2)C1 (stereo in doubt; 3a-C (+))
199	CCN(CC)C(=O)C1CCCN(Cc2ccc(CN3CCCC(C(=O)N(CC)CC)C3)cc2)C1 (single isomer, unassigned; (-))
20.2	CCN(CC)C(=O)C1CCCN(Cc2ccc(CN3CCCC(C(=O)N(CC)CC)C3)cc2)C1 (stereo in doubt; 3a)

From ChEMBL document CHEMBL1125511, “Molecular determinants of the platelet aggregation inhibitory activity of carbamoylpiperidines” (J Med Chem, 1992)
